KCNQ1 act – potentiates or activates the human KCNQ1 potassium channel | B-score at 10 µM | CHO-K1 KCNQ1, thallium flux FluxOR fluorescence; stronger effect = higher value | AID 2648 | 0.35% of 310,000 active;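 active means fluorescence ratio B-score, a plate-corrected score, at least three library SD, with initial intensity B-score within 5 SD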
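Doses: Single concentration per compound, DMSO matched to controls | Test system: KCNQ1-transfected CHO-K1 cells | Timing: 90 min dye loading and 20 min compound exposure, both at room temperature | Measured by: Kinetic FluxOR thallium fluorescence, 10-s 1-Hz baseline, 110-s post-stimulus read | Medium: Assay buffer with matched DMSO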
KCNK9 block – blocks the human KCNK9 two-pore domain potassium channel; HEK293 KCNK9, FluxOR thallium flux fluorescence; stronger effect = lower value; AID 488922; Q9NPC2; 1.2% of 310,000 active; B-score at 10 µM;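 active means ratio B-score over 3 SD below the library mean, with starting fluorescence within 5 SD of its mean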;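 further: negative B-score means less thallium flux so channel inhibition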
hERG protect – hERG (human) protection from proarrhythmic block. Q12809. CHO-hERG, FluxOR thallium flux, dofetilide IC70 present. activation (rescue from dofetilide block), less the hit threshold, % at 10 µM. 0.51% of 310,000 active. AID 1511;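 active means activation above the mean of controls blocked by dofetilide plus 5 SD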;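 further: thallium influx through hERG after potassium depolarization seen as dye fluorescence rise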
KCNQ1 inh – human KCNQ1 channel inhibition; CHO-K1 KCNQ1, FluxOR thallium flux fluorescence; stronger effect = higher value; B-score at 10 µM; 1.3% of 310,000 active; P51787;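 active means compounds whose thallium flux B-score, printed positive for inhibition, exceeds three library SD while starting fluorescence stays within three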;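 further: channel opened by potassium depolarization with thallium stimulus after 20 min compound exposure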
Kir21 block – blocks the mouse Kir2.1 inward-rectifier potassium channel; P35561; HEK293-Kir2.1, FluxOR thallium flux fluorescence; stronger effect = lower value; B-score at 10 µM; 0.85% of 310,000 active;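 active means fluorescence ratio B-score at or below minus 3 SD of library scores, with starting-brightness B-score within 2 SD, cut at about -4.2 in these data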;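 further: channel flux triggered by added potassium and thallium sulfate stimulus; B-score of peak minus minimum fluorescence over baseline after thallium stimulus; more negative B-score means stronger Kir2.1 block with less thallium influx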
Target sequence (P35561 whole entry, looked up): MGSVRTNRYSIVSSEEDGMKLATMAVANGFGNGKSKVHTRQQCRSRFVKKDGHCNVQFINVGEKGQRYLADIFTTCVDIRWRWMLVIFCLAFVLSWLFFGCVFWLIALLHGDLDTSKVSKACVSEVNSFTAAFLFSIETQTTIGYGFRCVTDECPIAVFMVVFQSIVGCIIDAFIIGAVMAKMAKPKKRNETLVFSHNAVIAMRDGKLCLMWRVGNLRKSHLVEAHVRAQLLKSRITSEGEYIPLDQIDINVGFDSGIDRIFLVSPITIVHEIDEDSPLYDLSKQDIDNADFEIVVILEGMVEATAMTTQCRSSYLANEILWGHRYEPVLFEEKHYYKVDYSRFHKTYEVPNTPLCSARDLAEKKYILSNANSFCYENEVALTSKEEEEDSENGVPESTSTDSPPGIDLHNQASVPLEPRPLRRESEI
KCNK3 inh – human KCNK3 channel inhibition, primary screen. O14649. CHO-KCNK3 thallium flux, FluxOR fluorescence; stronger effect = lower value. B-score at 10 µM. 0.84% of 340,000 active. AID 602410;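 active means B-score under library mean minus 4 SD, starting fluorescence ratio at most library mean plus 5 SD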;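 further: more negative B-score means stronger inhibition of thallium flux through KCNK3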
An asterisk follows results filed as active; i = inactive; / = not tested or not shown. In the library only some 3.7% were active in any assay of this set; here they are far more common.

SMILES | KCNQ1 act | KCNK9 block | hERG protect | KCNQ1 inh | Kir21 block | KCNK3 inh
CCOc1cc(S(=O)(=O)n2ccnc2)ccc1Cl | i | i | -4 | i | 0.01 | i
Cc1c(N=Nc2c(-c3ccc([N+](=O)[O-])cc3)[nH]n(C(N)=S)c2=O)cccc1[N+](=O)[O-] | / | / | / | / | / | i
COC(=O)C1=C(C)N=C2SCCC(=O)N2C1/C=C/c1ccccc1 (stereo unspecified) | i | i | -6 | i | 0.06 | -8.9*
COc1ccccc1NNC(=O)c1cc(C(C)(C)C)nn1Cc1ccccc1 | i | i | -15 | 6* | -0.08 | i
O=C(Nc1cccc(-c2nc3ccccc3[nH]2)c1)c1ccco1 | i | -6.9* | -37 | i | 0.69 | i
Cc1ccc(-c2nnc(CSc3nnc(COc4ccccc4)n3-c3ccccc3)o2)cc1 | i | i | -16 | i | -2.2 | i
COc1ccccc1N(CC(=O)Nc1cc(C)on1)S(=O)(=O)c1cccc(C(F)(F)F)c1 | / | / | / | / | / | i
O=C1C=C(c2ccc(Oc3ccccc3)cc2)C[C@@H](c2ccc(F)cc2)C1 | / | / | / | / | / | i
COc1ccc([C@H]2[C@H](C(=O)OC(C)(C)C)N3N=Cc4ccccc4C3C23C(=O)c2ccccc2C3=O)cc1OC (stereo partly specified) | i | i | 1 | i | 1 | i
CCOC(=O)C1=C(C)N=c2s/c(=C\c3ccc(OCC(=O)O)c(OC)c3)c(=O)n2C1c1ccc(OC)cc1 (stereo unspecified) | i | i | -1 | i | 1.9 | i
CCOc1ccc(CC(=O)Nc2nccs2)cc1OCC | i | i | 1 | i | -0.79 | i
CCCc1nnc(NC(=O)CN2CCOCC2)s1 | i | i | 12* | i | -0.55 | i
CCC(=O)Nc1c(-c2ccccc2)c(=O)c2ccccc2n1C | i | i | 3 | i | 2 | i
Cc1ccc(S(=O)(=O)Oc2ccccc2-c2ccccc2)cc1 | / | / | / | / | / | i
O=C(Nc1cccc(-c2nnc(-c3ccco3)o2)c1)c1ccccc1 | i | -6.9* | -15 | i | -1.2 | i
O=C(NNC(=O)c1ccncc1)Nc1ccc(N=Nc2ccccc2)cc1 | / | / | / | / | / | i
O=C(c1ccc(Cl)cc1)N1CCN=C1c1ccccc1 | i | i | -10 | i | -4.5* | i
COCCOC(=O)c1c(C)oc2ccc(OCC=C(C)C)cc12 | i | i | -1 | i | 0.31 | -9.1*
COc1ccc(/C=C(/C(=O)Nc2ccccc2C(=O)NC(C)C)c2ccccc2)cc1 | i | i | -13 | 6* | 0.2 | i
CC(C)(C)c1ccc(OC(=O)c2cccnc2)cc1 | i | i | -6 | i | -4.5* | i
COc1cc(OC)c(OC)cc1CNC(=O)c1cccc(S(=O)(=O)N2CCc3ccccc3C2)c1 | / | / | / | / | / | i
C/C(=N\Oc1cccc(F)n1)c1ccc(Cl)cc1Cl | i | i | -8 | 6* | 0.34 | i
COc1ccc(N=C(N)SCc2ccccn2)cc1 | i | i | -4 | i | -4.5* | i
Cc1ccc(/C=C2\CCC3=C2OC(N)=C(C#N)C3c2ccc(C)cc2)cc1 (stereo unspecified) | i | i | -18 | i | -1.6 | i
CCCCN1CC(C)(C)Oc2cccc(F)c2S1(=O)=O | / | / | / | / | / | i
SMILES | KCNQ1 act | KCNK9 block | hERG protect | KCNQ1 inh | Kir21 block | KCNK3 inh
Cc1c(O)ccc2cc(S(=O)(=O)c3ccccc3)c(=O)oc12 | i | i | -11 | 11* | -10 | i
O=C(Nc1nnc(-c2ccc(F)cc2)o1)c1cc(Cl)sc1Cl | 23* | i | 10* | i | -0.7 | i
Cc1ccc(S(=O)(=O)c2c(C)nn(C(C)(C)C)c2OC(=O)C2CCCC2)cc1 | i | -8* | -3 | i | -0.69 | -8.8*
CCN(Cc1ccccc1)C(c1ccncc1)c1nnnn1C(C)(C)C (stereo unspecified) | i | i | 0 | i | -0.25 | i
COc1ccc(CN2CCCC(C(=O)c3cccc(C(F)(F)F)c3)C2)cc1O (stereo unspecified) | i | i | -23 | i | -12* | i
Cc1cc(Nc2ccc(Cl)cc2)nc(NCc2ccccc2)n1 | i | i | -18 | i | -7* | i
S=C(NNC(=S)Nc1ccccc1)Nc1ccccc1 | i | i | -3 | i | -0.47 | i

Assay outcomes deposited in PubChem by Johns Hopkins Ion Channel Center.
